Jurkat NFkB inh – lowers PMA/ionomycin-induced NF-kB signal in Jurkat cells; inhibition, % at 4 µM; PMA/ionomycin-induced NF-kB luciferase reporter, luminescence; 0.53% of 330,000 active; in the data active means inhibition above about 50%
CHOP inh – inhibitors of CHOP induction in ER stress response; inhibition, % at 10 µM; 3.8% of 220,000 active; CHO-K1 CHOP-promoter luciferase, tunicamycin-induced, 15-18 h; AID 2732;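 active means compounds that reduced the stress-induced luciferase reporter signal by more than about 70% of percent inhibition, limit read from the data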;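 further: 0% = tunicamycin plus vehicle and 100% = wells without tunicamycin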
697 NFkB inh – inhibitors of the PMA/ionomycin-induced NF-kB reporter in 697 B cells; 697 B-cell NF-kB luciferase reporter, 16 h; inhibition, % at 4 µM; 0.33% of 330,000 active; in the data active means inhibition above about 35%
UPR XBP1 act – adaptive UPR (XBP1) activation. CHO-XBP1 luciferase reporter, IRE1-XBP1 UPR activation, luminescence; percent of tunicamycin response, DMSO as zero. activation, % at 20 µM. 0.33% of 330,000 active. AID 463104;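 active means versus positive control, 20 µM dose yields 30% or more activation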;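 further: 100% = tunicamycin at 10 µg/mL and 0% = DMSO only wells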
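Test system: CHO-XBP1 luciferase reporter cells | Buffer or medium: Serum-containing F12 medium, 10% FBS | Schedule: 6 h compound exposure at 37 °C, 5% CO2 | Detection: Steady-Glo luciferase glow luminescence, 10 min after reagent addition | Read-out basis: Activation, % of tunicamycin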
CHOP UPR activ – apoptotic UPR (CHOP) activation | activation, % at 10 µM | AID 449763 | CHO-CHOP luciferase reporter, luminescence; percent of tunicamycin response over DMSO baseline | 0.34% of 330,000 active;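 active means at 10 µM dose, activation of 40% or more, normalized to positive control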;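 further: 100% = tunicamycin at 10 µg/mL and 0% = DMSO alone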
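Evaluation: % reporter activation, DMSO baseline versus tunicamycin full activation; System: CHO-CHOP luciferase reporter cell line; Input: 500 cells/well; Incubation: 6 h compound treatment, 37 °C; Measured by: Steady-Glo luciferase luminescence; Dosing: one dose, 10 µM in 0.5% DMSO; Buffer or medium: F12 medium, 10% FBS; Benchmarks: positive tunicamycin 10 µg/mL, negative DMSO alone.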
Jurkat NFkB conf – inhibitors of the PMA/ionomycin-induced NF-kB reporter in Jurkat cells, retest; shares compounds with Jurkat NFkB inh; Jurkat NF-kB luciferase, 16 h; inhibition, % at 4 µM; 27% of 2,700 active; AID 435020;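 active means inhibition reaching about 45% at 4 µM in either replicate, limit read from the data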;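 further: plate controls were PMA/ionomycin stimulated DMSO wells for no effect and unstimulated DMSO wells for full effect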
* hit, by the source's call; / = not tested or not shown. The full list was thinned out, with hits kept by preference.

SMILES | Jurkat NFkB inh | CHOP inh | 697 NFkB inh | UPR XBP1 act | CHOP UPR activ | Jurkat NFkB conf
COc1ccccc1C1/C(=C(\O)c2ccc3c(c2)OCCO3)C(=O)C(=O)N1Cc1cccnc1 (configuration not stated) | 3 | / | -9 | -4 | 0 | /
COC(=O)c1cnc(Oc2ccc(NC(=O)NC(=O)c3c(F)cccc3Cl)cc2)cc1C(F)(F)F | 50* | 10 | -23 | 1 | 0 | 46
CCOC(=O)c1sc(NC(=O)Nc2ccccc2)cc1C | -171 | 27 | -233 | 4 | 5 | -139
COc1ccc(-n2ncc(N(C)n3cccc3)c(Cl)c2=O)cc1 | -101 | -1 | -124 | -1 | 2 | /
O=C1CC(c2cc(F)ccc2F)c2cc3c(cc2N1)CCC3 (configuration not stated) | 71* | 71* | -77 | -2 | -2 | 52*
O=c1cc(-c2ccc(Cl)cc2)oc(=O)[nH]1 | -9 | 7 | -13 | -5 | 2 | /
O=C(Nc1ccc(Oc2cccnc2)nc1)c1ccc(C(F)(F)F)cc1 | 50* | 55 | -42 | -2 | 5 | 57*
Cc1ccc(S(=O)(=O)N2CCCCC2CCNC(=O)C(=O)NCCc2ccco2)cc1 (configuration not stated) | 60* | / | -15 | -2 | 1 | 25
O=C(Nc1cccc(Cl)c1)Nc1cccc(C(=O)O)c1 | 27 | 21 | -41 | -7 | -6 | /
O=C(CN1C(=O)c2ccccc2S1(=O)=O)c1ccccc1F | -3 | / | 0 | -13 | -5 | /
CN1CCN(C(=O)c2ccccc2NC(=O)c2sc3ccccc3c2Cl)CC1 | 16 | / | -6 | -2 | 0 | /
Cc1cccc(OCC(=O)Nc2cc(C)ccc2O)c1 | 72* | / | 29 | -3 | -2 | 55*
COc1ccccc1NC(=O)c1nc[nH]c1C(=O)Nc1ccccc1OC | 51* | -15 | -13 | -2 | 1 | 10
COc1ccc(/C=N/N2CCOCC2)cc1O | -15 | -26 | 0 | 3 | 3 | /
Cc1ccc(N=c2ssnc2Cl)cc1 | -14 | 5 | -38 | 0 | 2 | /
CC(=O)Nc1cccc(C(=O)/C=C/c2ccc(C)cc2)c1 | -8 | -39 | 25 | 17 | 5 | /
COc1ccc(S(=O)(=O)NCc2ccccn2)cc1NC(=O)c1ccccc1C | 55* | / | -35 | -1 | 1 | 15
O=C(Cn1ccccc1=O)NCc1ccc(F)cc1 | 0 | / | -10 | -1 | 2 | /
COc1ccc(C(=O)OCC(=O)N(C)C2CCS(=O)(=O)C2)cc1S(=O)(=O)N(C)Cc1ccccc1 (configuration not stated) | 8 | / | -4 | 0 | 0 | /
COc1ccc(N2CC(C(=O)N/N=C/c3ccc(C)cc3)CC2=O)cc1 (configuration not stated) | 55* | -33 | -37 | 0 | -4 | 18
COc1nc(-c2ccccc2)cc(-c2ccc3c(c2)OCO3)c1C#N | 57* | -4 | -29 | 5 | 1 | 11
CCOC(=O)Cn1c(=NC(=O)CN2C(=O)CCC2=O)sc2cc(S(N)(=O)=O)ccc21 | -1 | -1 | -15 | 0 | 1 | /
Cn1cc(/C=N/n2cnc3scc(-c4ccc(Cl)cc4)c3c2=O)c2ccccc21 | 62* | / | 19 | 7 | 1 | 50*
CCC(=O)N1CCc2cc(OC)c(OC)cc2C1COc1ccc(F)cc1 (configuration not stated) | 64* | / | -13 | -4 | 1 | -1
Cn1cc(CCC(=O)NC2CC(C)(C)Cc3c2cnn3-c2ccc(F)cc2)cn1 (configuration not stated) | -5 | / | -39 | -7 | 5 | /
SMILES | Jurkat NFkB inh | CHOP inh | 697 NFkB inh | UPR XBP1 act | CHOP UPR activ | Jurkat NFkB conf
NC(=O)c1cccn1Cc1ccccc1Cl | -1 | -12 | 14 | 1 | 1 | /
CCCCCCCCC[n+]1cccc2c3ccccc3ccc21 | 71* | 17 | -23 | 15 | 9 | 68*
CCOc1cccc2cc(-c3csc(NC(=O)CCC(=O)NCCCN4CCC(C)CC4)n3)c(=O)oc12 | -185 | -8 | -99 | 3 | 5 | -71
Fc1ccccc1N1CCN(C2CCCN(Cc3ccccc3C(F)(F)F)C2)CC1 (configuration not stated) | 2 | / | -9 | -7 | 0 | /
c1ccc(-c2cnc(-c3ccccc3)nn2)cc1 | -178 | / | -240 | -4 | -1 | -102
Cc1cccc(N2CCN(Cc3cn(C)nc3-c3ccccc3F)CC2)n1 | 54* | 5 | -30 | 1 | -1 | 28
Cc1ccc(NC(=O)CSc2nnc(/N=C/N(C)C)s2)cc1 | -1 | -5 | 16 | -2 | 1 | /
CCCC(=O)Nc1c(-c2ccccc2Cl)c(=O)c2ccccc2n1C | -27 | / | 19 | -4 | -3 | /
CC(C)c1ccc(NC(=O)c2cccc(Br)c2)cc1 | -234 | 84* | -207 | 5 | 4 | -106
CCC(C)(C)c1ccc(OCCCC[n+]2cccc(C)c2C)c(C(C)(C)CC)c1 | 94* | 79* | 34 | 23 | 19 | 75*
COc1ccc(C(C[N+](=O)[O-])c2c(-c3ccccc3)cc3ccccn23)cc1 (configuration not stated) | 8 | 5 | -13 | -4 | 14 | /
CCOc1ccc(Br)cc1C1=CC(=O)C[C@H](c2ccc(OC)cc2)C1 | 65* | / | -53 | 2 | 1 | 47
Fc1ccc2c(Cl)c(-c3nnc(-c4cccs4)o3)sc2c1 | -163 | 91* | -238 | -1 | 5 | -91
Cn1cccc1/C=N/NC(=O)c1cc(-c2cccs2)nc2ccccc12 | 53* | 3 | -15 | -3 | 2 | 4
O=C(NNC(=O)c1ccccc1F)c1ccc(Cl)c(S(=O)(=O)N2CCOCC2)c1 | -4 | / | 18 | -1 | -1 | /
CCO[C@@H]1OC(C(=O)NCc2nc3ccccc3[nH]2)=C[C@H](C(C)(C)C)[C@H]1CCCO | 73* | / | -63 | 17 | -3 | 55*
CSc1ncccc1C(=O)OCC(=O)NC(N)=O | -15 | 45 | -6 | -1 | 0 | /
CC(C)NS(=O)(=O)c1ccc(NCCCn2ccnc2)c([N+](=O)[O-])c1 | 16 | / | 9 | -3 | -2 | /
Cc1ccc(S(=O)(=O)N2CCC(C(=O)OC(C)C(=O)NC3CCCCC3C)CC2)cc1 (configuration not stated) | -9 | / | 4 | -1 | 2 | /
Cc1nnc(SCC(=O)Nc2nsc(-c3ccc(C(C)(C)C)cc3)n2)s1 | -153 | 25 | -136 | 3 | 5 | -82
CCOc1cc(-c2c(C#N)c(N)nc3c2CCCC3C)ccc1O (configuration not stated) | 0 | 56 | -10 | 3 | 2 | /
COCCn1c(C)cc(/C=C(\C#N)C(=O)OC(C)C(=O)Nc2ccc(NC(C)=O)cc2)c1C (configuration not stated) | 14 | / | 8 | -3 | -1 | /
COc1ccc(CN(C(=O)CN2C(=O)COc3ccccc32)C2CCCC2)c(OC)c1 | -1 | 14 | 4 | 0 | 0 | /

From PubChem
